Activity calls are given as the source filed them. The calls are words filed in the database; no cut-off is given here.
Experiments:
[1] = biological target: T1, Muscarinic acetylcholine receptor M3 (Homo sapiens, UniProt P20309); assay: Displacement of [3H]N-methyl-scopolamine bromide from human recombinant muscarinic M3 receptor expressed in HEK293T cell membranes after 1 hr by liquid scintillation counting method; assay type: cell-based, HEK-293T
Target sequence in this assay (P20309 whole entry): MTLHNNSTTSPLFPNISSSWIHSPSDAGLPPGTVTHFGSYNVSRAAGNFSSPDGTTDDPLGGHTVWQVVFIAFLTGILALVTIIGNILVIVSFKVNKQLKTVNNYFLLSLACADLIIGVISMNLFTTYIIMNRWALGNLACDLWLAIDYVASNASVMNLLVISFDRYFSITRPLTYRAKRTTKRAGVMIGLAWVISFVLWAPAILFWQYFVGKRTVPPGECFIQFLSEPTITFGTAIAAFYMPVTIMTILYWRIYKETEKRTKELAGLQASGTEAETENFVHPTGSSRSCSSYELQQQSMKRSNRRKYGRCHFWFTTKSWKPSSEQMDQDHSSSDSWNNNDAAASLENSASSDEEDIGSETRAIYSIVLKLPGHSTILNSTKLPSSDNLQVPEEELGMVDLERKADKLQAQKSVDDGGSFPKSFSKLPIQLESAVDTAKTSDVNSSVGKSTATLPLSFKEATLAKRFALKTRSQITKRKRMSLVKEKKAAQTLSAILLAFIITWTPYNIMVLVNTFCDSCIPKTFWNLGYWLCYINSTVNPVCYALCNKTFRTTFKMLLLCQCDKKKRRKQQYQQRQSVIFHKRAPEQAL

[2] = biological target: T2, Muscarinic acetylcholine receptor M2 (Homo sapiens, UniProt P08172); assay: Agonist activity at recombinant human muscarinic M2 receptor expressed in HEK293 cells co-expressing beta-arrestin assessed as increase in beta-arrestin recruitment after 24 hrs by Bright-Glo luminescence assay; assay type: cell-based
T2 sequence (P08172 whole entry): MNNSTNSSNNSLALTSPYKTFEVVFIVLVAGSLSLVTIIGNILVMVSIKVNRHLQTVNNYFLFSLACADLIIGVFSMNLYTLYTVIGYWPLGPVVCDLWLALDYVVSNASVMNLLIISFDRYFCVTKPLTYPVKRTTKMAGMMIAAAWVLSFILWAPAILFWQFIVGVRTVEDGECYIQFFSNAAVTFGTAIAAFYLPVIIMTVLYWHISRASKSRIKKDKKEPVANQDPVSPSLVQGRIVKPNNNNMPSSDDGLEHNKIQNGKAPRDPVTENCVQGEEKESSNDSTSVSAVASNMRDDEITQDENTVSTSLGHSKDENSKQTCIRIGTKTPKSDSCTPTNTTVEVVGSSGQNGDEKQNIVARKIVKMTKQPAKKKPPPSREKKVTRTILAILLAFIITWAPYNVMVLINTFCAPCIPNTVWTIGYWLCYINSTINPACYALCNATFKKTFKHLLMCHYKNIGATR
In short: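 HEK293 cells stably expressing tTA-dependent luciferase and β-arrestin-TEV protease, transiently transfected with M2-TEV-tTA; next day plated 15000 cells/well in DMEM 1% FBS on poly-D-lysine; after ≥6 h, compounds 0–100 μM in HBSS-HEPES; following day Bright-Glo added, luminescence after 20 min; 4–5 experiments in triplicate.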

[3] = biological target: T3, Muscarinic acetylcholine receptor M2 (Homo sapiens) (UniProt P08172); assay: Agonist activity at recombinant human muscarinic M2 receptor expressed in HEK293 cells assessed as inhibition of forskolin-mediated cAMP accumulation after 10 mins by FRET assay relative to ACh; assay type: functional, cell-based
T3 sequence (whole entry): T2 sequence (P08172 whole entry)
In short: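 HEK293 cells stably expressed the Epac FRET cAMP sensor and M2AChR-tetO, induced with 2 μg/mL doxycycline and 1 mM sodium butyrate for 40 h. Basal CFP/YFP was read after 20 min at 37 °C. […] Basal was subtracted; results are from 4–5 experiments in duplicate.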

[4] = biological target: T1, Muscarinic acetylcholine receptor M3; assay: Displacement of [3H]N-methyl-scopolamine from human recombinant muscarinic M3 receptor expressed in CHO-FlpIn cells after 6 hrs by liquid scintillation counting method; assay type: cell-based; conditions: read-out: Ki(app)
Target sequence in this assay (P20309 whole entry): as the sequence (P20309 whole entry) above

[5] = biological target: T1, Muscarinic acetylcholine receptor M3
Target sequence in this assay (P20309 whole entry): as the sequence (P20309 whole entry) above

[6] = biological target: T1, Muscarinic acetylcholine receptor M3; assay: Agonist activity at Gq/11 coupled recombinant human M3 mAChR expressed in CHO-FlpIn cells assessed as IP-one accumulation at 100 uM after 40 mins by HTRF assay relative to ACh; assay type: cell-based
Target sequence in this assay (P20309 whole entry, looked up): as the sequence (P20309 whole entry) above

[7] = biological target: T4, Muscarinic acetylcholine receptor M1 (Homo sapiens, UniProt P11229); assay: Displacement of [3H]N-methyl-scopolamine from human recombinant muscarinic M1 receptor expressed in CHO-FlpIn cells after 6 hrs by liquid scintillation counting method; assay type: cell-based; conditions: read-out: Ki(app)
T4 sequence (P11229 whole entry): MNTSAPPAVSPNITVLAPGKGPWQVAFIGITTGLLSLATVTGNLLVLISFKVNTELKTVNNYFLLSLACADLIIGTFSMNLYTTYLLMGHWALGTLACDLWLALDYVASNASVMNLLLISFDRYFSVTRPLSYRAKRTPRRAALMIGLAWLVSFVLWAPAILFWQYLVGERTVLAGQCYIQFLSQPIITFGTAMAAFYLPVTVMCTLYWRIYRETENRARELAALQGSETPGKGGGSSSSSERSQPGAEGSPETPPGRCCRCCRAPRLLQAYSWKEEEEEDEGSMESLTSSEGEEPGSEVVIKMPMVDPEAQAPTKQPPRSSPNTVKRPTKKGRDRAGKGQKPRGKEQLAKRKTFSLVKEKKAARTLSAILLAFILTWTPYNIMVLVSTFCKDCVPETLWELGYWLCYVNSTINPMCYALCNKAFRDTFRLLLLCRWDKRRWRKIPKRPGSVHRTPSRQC

[8] = biological target: T2, Muscarinic acetylcholine receptor M2; assay: Agonist activity at Gi/o protein-coupled recombinant human muscarinic M2 receptor expressed in CHO-FlpIn cells preincubated for 60 mins followed by [35S]GTPgammaS addition measured after 30 mins by liquid scintillation counting method; assay type: functional, cell-based
[9] = biological target: T3, Muscarinic acetylcholine receptor M2 (Homo sapiens); assay: Agonist activity at Gi/o protein-coupled recombinant human muscarinic M2 receptor expressed in CHO-FlpIn cells preincubated for 60 mins followed by [35S]GTPgammaS addition after 30 mins by liquid scintillation counting method relative to ACh; assay type: functional, cell-based
In short: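 Membranes (15 μg) came from CHO cells stably expressing M2R. They were equilibrated 60 min at 30 °C in buffer containing GDP plus ACh or compound. [35S]GTPγS (1 nM) was then added for 30 min at 30 °C. Samples were filtered on GF/B filters, washed with ice-cold 0.9% NaCl and counted by scintillation.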

[10] = biological target: T2, Muscarinic acetylcholine receptor M2; assay: Agonist activity at recombinant human muscarinic M2 receptor expressed in HEK293 cells assessed as inhibition of forskolin-mediated cAMP accumulation after 10 mins by FRET assay; assay type: functional, cell-based
[11] = biological target: T4, Muscarinic acetylcholine receptor M1; assay: Agonist activity at Gq/11 coupled recombinant human muscarinic M1 AChR expressed in CHO-FlpIn cells assessed as IP-one accumulation after 40 mins by HTRF assay; assay type: cell-based
[12] = biological target: T3, Muscarinic acetylcholine receptor M2 (Homo sapiens); assay: Agonist activity at recombinant human muscarinic M2 receptor expressed in HEK293 cells co-expressing beta-arrestin assessed as increase in beta-arrestin recruitment after 24 hrs by Bright-Glo luminescence assay relative to ACh; assay type: cell-based
In short: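 HEK293 cells stably expressing tTA-dependent luciferase and β-arrestin-TEV protease were transiently transfected with M2-TEV-tTA. Next day, cells were plated at 15000/well in DMEM with 1% FBS. After ≥6 h, compound (0–100 μM, in HBSS-HEPES pH 7.4) was added. The following day, luminescence was read with Bright-Glo. Results are from 4–5 experiments in triplicate.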

[13] = biological target: T2, Muscarinic acetylcholine receptor M2; assay: Displacement of [3H]N-methyl-scopolamine bromide from human recombinant muscarinic M2 receptor expressed in HEK293T cell membranes after 1 hr by liquid scintillation counting method; design: species or system HEK-293T
[14] = biological target: T4, Muscarinic acetylcholine receptor M1; assay: Displacement of [3H]N-methyl-scopolamine bromide from human recombinant muscarinic M1 receptor expressed in HEK293T cell membranes after 1 hr by liquid scintillation counting method; assay type: cell-based, HEK-293T
[15] = biological target: T2, Muscarinic acetylcholine receptor M2; assay: Displacement of [3H]N-methyl-scopolamine from human recombinant muscarinic M2 receptor expressed in CHO-FlpIn cells after 6 hrs by liquid scintillation counting method; assay type: cell-based; conditions: read-out: Ki(app)
[16] = biological target: T1, Muscarinic acetylcholine receptor M3; remark: listed apart in the source
Target sequence in this assay (P20309 whole entry, looked up): as the sequence (P20309 whole entry) above

[17] = biological target: T5, Muscarinic acetylcholine receptor M1 (Homo sapiens) (UniProt P11229); assay: Agonist activity at Gq/11 coupled recombinant human M1 mAChR expressed in CHO-FlpIn cells assessed as IP-one accumulation after 40 mins by HTRF assay relative to ACh; assay type: cell-based
T5 sequence (whole entry): T4 sequence (P11229 whole entry)
In short: (§1)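 Stably transfected CHO-FlpIn whole cells, 20000/well, grown overnight at 37 °C with 5% CO2. Cells were washed with PBS, then held 60 min at 37 °C in HEPES stimulation buffer with 50 mM LiCl, pH 7.4. ACh or test ligand was added and incubated 40 min.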

[18] = biological target: T3, Muscarinic acetylcholine receptor M2 (Homo sapiens); assay: Agonist activity at recombinant human muscarinic M2 receptor expressed in CHO cells assessed as upregulation in ERK1/2 phosphorylation after 5 mins by alphascreen assay relative to ACh; assay type: cell-based
[19] = biological target: Neuronal acetylcholine receptor; alpha4/beta2 (Homo sapiens, UniProt P17787+P43681); assay: Displacement of [3H]cytisine from alpha4beta2 nAChR expressed in human recombinant SH-SY5Y cell membranes after 120 mins
Chain of Neuronal acetylcholine receptor; alpha4/beta2 (P17787 whole entry): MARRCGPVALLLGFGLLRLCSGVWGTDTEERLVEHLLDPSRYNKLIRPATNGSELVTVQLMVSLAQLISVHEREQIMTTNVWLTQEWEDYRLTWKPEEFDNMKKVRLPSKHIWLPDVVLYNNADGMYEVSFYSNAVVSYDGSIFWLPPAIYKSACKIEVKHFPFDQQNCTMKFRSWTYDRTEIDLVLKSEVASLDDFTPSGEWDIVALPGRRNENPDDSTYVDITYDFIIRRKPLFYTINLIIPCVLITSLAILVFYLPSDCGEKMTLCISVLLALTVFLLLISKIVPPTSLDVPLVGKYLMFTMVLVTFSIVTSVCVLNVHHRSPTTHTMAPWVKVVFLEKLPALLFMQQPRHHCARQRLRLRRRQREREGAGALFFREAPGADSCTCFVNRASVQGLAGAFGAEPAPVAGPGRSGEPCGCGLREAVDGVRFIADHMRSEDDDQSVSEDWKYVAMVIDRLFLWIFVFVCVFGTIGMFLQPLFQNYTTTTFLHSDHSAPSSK
Chain of Neuronal acetylcholine receptor; alpha4/beta2 (P43681 whole entry): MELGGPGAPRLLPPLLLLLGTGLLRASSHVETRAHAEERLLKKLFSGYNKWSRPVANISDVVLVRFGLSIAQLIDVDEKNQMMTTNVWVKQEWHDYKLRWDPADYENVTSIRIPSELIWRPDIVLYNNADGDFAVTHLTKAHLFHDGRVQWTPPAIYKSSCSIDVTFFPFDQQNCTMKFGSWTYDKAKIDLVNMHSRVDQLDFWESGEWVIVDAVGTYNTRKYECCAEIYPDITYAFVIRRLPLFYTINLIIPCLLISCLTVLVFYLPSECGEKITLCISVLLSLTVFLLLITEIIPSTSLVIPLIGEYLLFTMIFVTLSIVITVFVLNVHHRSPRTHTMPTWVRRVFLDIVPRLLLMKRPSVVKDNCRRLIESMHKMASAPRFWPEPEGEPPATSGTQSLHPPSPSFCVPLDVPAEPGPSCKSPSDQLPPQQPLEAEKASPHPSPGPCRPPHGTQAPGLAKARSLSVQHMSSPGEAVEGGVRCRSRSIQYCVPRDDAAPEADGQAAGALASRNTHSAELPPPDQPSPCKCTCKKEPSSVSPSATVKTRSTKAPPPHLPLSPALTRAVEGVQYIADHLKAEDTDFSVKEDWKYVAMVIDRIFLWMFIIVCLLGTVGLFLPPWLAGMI

[20] = biological target: T2, Muscarinic acetylcholine receptor M2; assay: Agonist activity at human recombinant muscarinic M2 receptor co-expressed with Galphaqi5-HA in African green monkey COS7 cells assessed as IP accumulation after 2 hrs in presence of myo-[3H]inositol by liquid scintillation counting method; assay type: functional
[21] = biological target: T2, Muscarinic acetylcholine receptor M2; assay: Agonist activity at recombinant human muscarinic M2 receptor expressed in CHO cells assessed as upregulation in ERK1/2 phosphorylation after 5 mins by alphascreen assay; assay type: cell-based
[22] = biological target: T3, Muscarinic acetylcholine receptor M2 (Homo sapiens); assay: Agonist activity at Gi/o coupled recombinant human M2 mAChR expressed in CHO-FlpIn cells assessed as IP-one accumulation after 40 mins by HTRF assay; assay type: cell-based; in short: as §1
[23] = biological target: T3, Muscarinic acetylcholine receptor M2 (Homo sapiens); assay: Agonist activity at human recombinant muscarinic M2 receptor co-expressed with Galphaqi5-HA in African green monkey COS7 cells assessed as IP accumulation after 2 hrs in presence of myo-[3H]inositol by liquid scintillation counting method relative to carbachol; assay type: functional
[24] = biological target: T5, Muscarinic acetylcholine receptor M1 (Homo sapiens); assay: Agonist activity at recombinant human muscarinic M1 receptor expressed in CHO cells assessed as upregulation in ERK1/2 phosphorylation after 5 mins by alphascreen assay relative to ACh; assay type: cell-based
[25] = biological target: T4, Muscarinic acetylcholine receptor M1; assay: Agonist activity at recombinant human muscarinic M1 receptor expressed in CHO cells assessed as upregulation in ERK1/2 phosphorylation after 5 mins by alphascreen assay; assay type: cell-based
[26] = biological target: T3, Muscarinic acetylcholine receptor M2 (Homo sapiens); conditions: 10 uM

SMILES	Ki [1]	EC50 [2]	Emax [3]	Ki [4]	EC50 [5]	Emax [6]	Ki [7]	EC50 [8]	Emax [9]	EC50 [10]	EC50 [11]	Emax [12]	Ki [13]	Ki [14]	Ki [15]	Emax [17]	Emax [18]	EC50 [20]	EC50 [21]	Activity [22]	other results
C[N+](C)(C)CCc1ccc2c(c1)OCC2	6.3 µM	17 µM	102%	7.8 µM	3.7 µM	17%	6.8 µM	3.3 µM	100%	11 µM	4.8 µM	118%	13 µM	6.4 µM	2 µM	8%	100%	21 µM	0.24 µM	inactive	pEC50 [16]: 5.43 µM; Ki [19]: 9.7 µM; Emax [23]: 62%
COc1cccc(CC[N+](C)(C)C)c1	> 50 µM	14 µM	108%	81 µM	10 µM	43%	52 µM	7.8 µM	100%	6.3 µM	9.1 µM	133%	14 µM	33 µM	9.1 µM	48%	92%	12 µM	0.83 µM	inactive	Emax [24]: 53%; EC50 [25]: 0.54 µM; Emax [23]: 75%
COc1cccc(CCC[N+](C)(C)C)c1	0.62 µM	–	–	–	–	–	–	–	–	–	–	–	0.63 µM	0.33 µM	–	–	–	–	–	–	Emax [26]: < 10%

Reference: ChEMBL document CHEMBL4024758, “Structure-Based Design and Discovery of New M2 Receptor Agonists” (J Med Chem, 2017)
